Measured values of several laboratories.
Protocols differ between the studies behind these lines.
Target: Serine/threonine-protein kinase Nek6 (NEK6, Homo sapiens, UniProt Q9HC98)

CCC(=O)N[C@H]1CC[C@@H](C(=O)N(C)c2ccc(-c3nc4ccccc4o3)cc2)C1  remaining binding (cell-free assay, competition with immobilised ligand; 1 µM): 85%
N[C@H]1CCN(c2nccc(-c3cnn4ncccc34)n2)C1  remaining binding (binding; 1 µM): 100%
COc1ncc2cc3ccccc3nc2c1C#N  remaining binding (cell-free assay, competition with immobilised ligand; 5 µM): 100%
C[C@@H]1CCN(c2nccc(-c3cnn4ncccc34)n2)C1  remaining binding (binding; 1 µM): 100%
CCc1ccccc1C(=O)Nc1n[nH]c2c(C)c(F)c(C3C(C#N)=C(C)N(C)C(C)=C3C#N)cc12  remaining binding (cell-free assay, competition with immobilised ligand; 1 µM): 75%
CNC(=O)[C@@H]1CC[C@@H](n2c(-c3ccc4cnccc4c3)nc3ccc(C(=O)NCc4cccc(C(N)=O)c4)cc32)C1  remaining binding (binding, competition with immobilised ligand; 1 µM): 97%
C[C@@H](c1cccc(C#N)c1)n1cc(Cl)cc(C(N)=O)c1=N  remaining binding (cell-free assay, competition with immobilised ligand; 1 µM): 79%
F[C@@H]1CCN(c2nccc(-c3cnn4ncccc34)n2)C1  remaining binding (binding; 1 µM): 100%
Cc1cnc(Nc2ccc(C(=O)N3CCC(N4CCCC4)CC3)cc2)nc1-c1cc2ccccc2s1  remaining binding (binding, competition with immobilised ligand; 1 µM): 10%
Nc1ncc2c(n1)-c1c([nH]c3ccc(C#CC4CC4)cc13)CCCC2  remaining binding (binding, competition with immobilised ligand; 1 µM): 90%
COc1ccnn2ncc(-c3ccnc(N(C)C)n3)c12  remaining binding (binding; 1 µM): 100%
COc1ccc2c(O[C@@H]3C[C@H]4C(=O)N[C@]5(C(=O)O)CC5/C=C\CCCCC[C@H](NC(=O)OC5CCCC5)C(=O)N4C3)cc(-c3csc(NC(=O)C(C)C)n3)nc2c1C (stereo partly shown)  remaining binding (cell-free assay, competition with immobilised ligand; 1 µM): 98%
O=C(NCCCN1CCOCC1)c1ccc(Nc2ncc(Cl)c(-c3ccc(Cl)s3)n2)cc1  remaining binding (binding, competition with immobilised ligand; 1 µM): 2.5%
c1cncc(-c2cccc(Nc3nccc(NC4CCCCC4)n3)c2)c1  remaining binding (binding, competition with immobilised ligand; 10 µM): 71%
CS(=O)(=O)N1CCCC(NC(=O)[C@H](CCC2CCCCC2)NC(=O)c2ccc(CNC(=O)c3cnc4ccccn34)cc2)C1 (stereo partly shown)  remaining binding (cell-free assay, competition with immobilised ligand; 0.1 µM): 100%
O=C(Nc1c[nH]nc1C(=O)NC1CCNCC1)c1cc(F)cc(F)c1  remaining binding (binding, competition with immobilised ligand; 1 µM): 100%
CN(C)c1ncc(F)c(-c2cnn3ncccc23)n1  remaining binding (binding; 1 µM): 99%
COc1cnc(Nc2cccc(S(N)(=O)=O)c2)nc1N1CCN(c2ccccc2)C(=O)C1  remaining binding (binding, competition with immobilised ligand; 1 µM): 98%
c1cnn2ncc(-c3ccnc(N4CCC45COC5)n3)c2c1  remaining binding (binding; 1 µM): 94%
CSc1cccnc1N1CCN(Cc2nc3ccccc3[nH]2)CC1  remaining binding (cell-free assay, competition with immobilised ligand; 1 µM): 98%
CN(C)c1nccc(-c2cnn3ncccc23)n1  remaining binding (binding; 1 µM): 100%
O=C(NCCCN1CCOCC1)c1ccc(Nc2nccc(-c3cc4ccccc4s3)n2)cc1  remaining binding (binding, competition with immobilised ligand; 1 µM): 81%
